Measurements gathered from unrelated publications.
Compare with care: the assays were run in different laboratories.
Target: Mitogen-activated protein kinase kinase kinase 8 (MAP3K8, Homo sapiens, UniProt P41279)

| SMILES | effect on | mode | method | tested at | endpoint | value |
| --- | --- | --- | --- | --- | --- | --- |
| COc1cc2ncnc(Nc3ccc(Oc4ccccc4)c(C)c3C)c2cc1OC | enzyme activity | inhibitor |  | 1 µM | inhibition | -8% |
| Cc1sc(C(=O)NC2COC2)cc1-n1cc(NC(=O)Nc2c(F)cccc2Cl)cn1 | enzyme activity | inhibitor |  | 10 µM | remaining activity | 105% |
| O=C(CSc1nc2nccnc2c(=O)n1CCc1ccccc1)Nc1nccs1 | enzyme activity | inhibitor |  | 10 µM | inhibition | 5% |
| CC/C(=N\NC(=O)NCc1cccc(O)c1)c1ccc(O)c(C)c1O | enzyme activity | inhibitor |  | 0.1 µM | inhibition | -1.8% |
| CC(C)(C)c1nc2c(s1)c1nc(N)ncc1c1ccc(NS(=O)(=O)c3c(F)cccc3F)c(F)c12 | enzyme activity | inhibitor | radiometric | 1 µM | remaining activity | 93% |
| CS(=O)(=O)Nc1cccc(-c2csc(NC(=O)CSc3nc4nccnc4c(=O)n3CCc3ccccc3)n2)c1 | enzyme activity | inhibitor |  | 10 µM | inhibition | 4% |
| CC(C)(O)[C@H]1CC[C@H](Nc2ccc3ncc(-c4cccc(C(F)(F)F)c4)n3n2)CC1 | enzyme activity | inhibitor |  | 1 µM | remaining activity | 107% |
| CCCS(=O)(=O)Nc1ccc(F)c(C(=O)c2c[nH]c3ncc(-c4ccc(Cl)cc4)cc23)c1F | enzyme activity | inhibitor |  | 1 µM | inhibition | < 10% |
| COc1cc2ncnc(Nc3ccc(Oc4ccccc4)cc3C)c2cc1OC | enzyme activity | inhibitor |  | 1 µM | inhibition | 33% |
| N#CCCc1ccc2c(c1)-c1[nH]c3ccc([N+](=O)[O-])cc3c1CC(=O)N2 | cell-free assay |  |  | 0.5 µM | remaining signal | 87.5% |
| O=C(Nc1cnn(-c2csc(C(=O)NC3COC3)c2)c1)Nc1ccccc1Cl | enzyme activity | inhibitor |  | 5 µM | remaining activity | 92.7% |
| O=C1NC(=O)c2cc(Nc3ccc(F)cc3)c(Nc3ccc(F)cc3)cc21 | cell-free assay |  |  | 0.5 µM | remaining signal | 96.3% |
| CC(C)(C)c1nc(-c2cccc(NS(=O)(=O)c3c(F)cccc3F)c2F)c(-c2ccnc(N)n2)s1 | enzyme activity | inhibitor | radiometric | 1 µM | remaining activity | 85% |
| CCOc1cc(-c2nncn2C)ccc1Nc1ncc2cc(C)nc(NCC(C)(C)C)c2n1 | enzyme activity | inhibitor | FRET | 1 µM | inhibition | < 15% |
